ChEMBL document CHEMBL3091399, “Protease inhibitors from Microcystis aeruginosa bloom material collected from the Dalton Reservoir, Israel” (J Nat Prod, 2013)
Calls of active or inactive are those of the source. The rule behind the calls is not given here. *1 amine or outer side, *2 acyl side, *3 side chain or, on linkers, in order; H or OH if unused. Where a SMILES comes first, the peptide text is derived from it. Bridges are numbered along the chain shown (N, C = ends). [ ]: non-standard residue; d: D form. hTyr = N[C@@H](CCc1ccc(O)cc1)C(=O)O; NMeA = CN[C@@H](C)C(=O)O; CO = O=C([*:1])[*:2]

Columns and labels:
Trypsin [1] = target: T1, Trypsin (Homo sapiens, UniProt P07477+P07478+P35030); test: Inhibition of trypsin (unknown origin) using benzoyl-L-arginine-p-nitroanilide hydrochloride as substrate preincubated for 5 mins before substrate addition measured after 30 mins; assay type: protein assay
How it was run: (§1)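 Trypsin stock 1 mg/mL in 0.05 M Tris-HCl/100 mM NaCl/1 mM CaCl2, pH 7.5. Substrate in 1:9 DMSO/Tris buffer. Samples from 1 mg/mL DMSO stocks. Enzyme and sample are preincubated in buffer at 37 °C for 5 min. Substrate is then added and kinetics are read at 405 nm, 37 °C, for 30 min. Percent inhibition is taken against a DMSO vehicle control.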

Prothrombin [2] = target: T2, Prothrombin (Homo sapiens, UniProt P00734); test: Inhibition of thrombin (unknown origin) using z-Gly-Pro-Arg-4MbetaNA-acetate as substrate preincubated for 20 mins before substrate addition measured after 20 mins
How it was run: (§2)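 Thrombin stock 0.5 mg/mL in 0.2 M Tris-HCl, pH 8. Substrate stock 0.5 mg/mL in water. Test samples from 1 mg/mL DMSO stocks. Enzyme and sample are preincubated in buffer at 25 °C for 20 min. Substrate is then added and kinetics are read at 405 nm, 25 °C, for 20 min. Percent inhibition is taken against a DMSO-only control.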

Trypsin [3] = target: T1, Trypsin; test: Inhibition of trypsin (unknown origin) using benzoyl-L-arginine-p-nitroanilide hydrochloride as substrate preincubated at 45.5 uM for 5 mins before substrate addition measured after 30 mins; assay type: protein assay; how it was run: as §1
Prothrombin [4] = target: T2, Prothrombin; test: Inhibition of thrombin (unknown origin) using z-Gly-Pro-Arg-4MbetaNA-acetate as substrate preincubated at 45.5 uM for 20 mins before substrate addition measured after 20 mins; how it was run: as §2

| IC50 (Trypsin [1]) | inhibition (Trypsin [3]) | inhibition (Prothrombin [4]) | SMILES | inhibition (Trypsin [1]) | other results |
| --- | --- | --- | --- | --- | --- |
| 30.8 µM | – | – | N=C(N)NCCCCNC(=O)[C@@H]1C[C@@H]2CC[C@@H](O)C[C@@H]2N1C(=O)[C@H](Cc1ccccc1)NC(=O)[C@@H](O)Cc1ccc(O)c(Cl)c1 | – | IC50 (Prothrombin [2]): 15.5 µM |
| – | inactive | inactive | CC[C@H](C)[C@@H]1NC(=O)[C@H](NC(=O)N[C@@H](CCCNC(=N)N)C(=O)O)CCCCNC(=O)[C@H](Cc2ccccc2)NC(=O)[C@H](C)N(C)C(=O)[C@H](CCc2ccc(O)cc2)NC1=O ({Arg-CO}-[dK]I[hTyr][NMeA]F; lactam 1-C) | – | – |
| – | inactive | inactive | NC(=O)[C@@H]1C[C@@H]2CC[C@H](O)C[C@@H]2N1C(=O)[C@@H](Cc1ccccc1)NC(=O)[C@H](O)Cc1ccc(O)cc1 | – | – |
| – | – | – | CC[C@H](C)[C@@H]1NC(=O)[C@H](Cc2ccccc2)N(C)C(=O)[C@H]([C@@H](C)CC)N2C(=O)[C@H](CC[C@H]2O)NC(=O)[C@H](CCCNC(=N)N)NC(=O)[C@@H](NC(=O)[C@H](O)COS(=O)(=O)O)[C@@H](C)OC1=O | Active | – |
| – | inactive | inactive | NC(=O)[C@@H]1C[C@@H]2CC[C@H](O)C[C@@H]2N1C(=O)[C@@H](Cc1ccc(O)cc1)NC(=O)[C@H](O)Cc1ccc(O)cc1 | – | – |
| 7.3 µM | – | inactive | CC(C)C[C@@H](NC(=O)[C@H](O)Cc1cc(Cl)c(O)c(Cl)c1)C(=O)N1[C@H](C(=O)NCCCCNC(=N)N)C[C@@H]2CC[C@@H](OS(=O)(=O)O)C[C@@H]21 | – | – |
| – | – | – | CC[C@H](C)[C@@H]1NC(=O)[C@H](Cc2ccccc2)N(C)C(=O)[C@H]([C@@H](C)CC)N2C(=O)[C@H](CC[C@H]2OC)NC(=O)[C@H](CCCNC(=N)N)NC(=O)[C@@H](NC(=O)[C@H](O)COS(=O)(=O)O)[C@@H](C)OC1=O | Active | – |
| 19 µM | – | inactive | N=C(N)NCCCCNC(=O)[C@@H]1C[C@@H]2CC[C@@H](O)C[C@@H]2N1C(=O)[C@H](Cc1ccccc1)NC(=O)[C@H](O)Cc1ccc(O)c(Cl)c1 | – | – |
| 9.5 µM | – | inactive | CC(C)C[C@@H](NC(=O)[C@H](O)Cc1ccc(O)c(Cl)c1)C(=O)N1[C@H](C(=O)NCCCCNC(=N)N)C[C@@H]2CC[C@@H](OS(=O)(=O)O)C[C@@H]21 | – | – |
| – | – | – | CC[C@H](C)[C@@H]1NC(=O)[C@H](Cc2ccccc2)N(C)C(=O)[C@H]([C@@H](C)CC)N2C(=O)[C@H](CC[C@H]2OC)NC(=O)[C@H](CCCNC(=N)N)NC(=O)[C@@H](NC(=O)[C@@H](COS(=O)(=O)O)OS(=O)(=O)O)[C@@H](C)OC1=O | Active | – |
| – | – | – | CC[C@H](C)[C@@H]1NC(=O)[C@H](Cc2ccccc2)N(C)C(=O)[C@H]([C@@H](C)CC)N2C(=O)[C@H](CC[C@H]2O)NC(=O)[C@H](CCCNC(=N)N)NC(=O)[C@@H](NC(=O)[C@@H](COS(=O)(=O)O)OS(=O)(=O)O)[C@@H](C)OC1=O | Active | – |
| – | inactive | inactive | C=C(C)C(O)CC/C(C)=C/CN(CCCC(C(=O)[O-])[N+](C)(C)C)C(=N)N (stereo not given) | – | – |
